Source: ChEMBL document CHEMBL1154972, “Novel pyrazolo-tetrahydropyridines as potent orexin receptor antagonists” (Bioorg Med Chem Lett, 2010)
Activity calls are given as the source filed them. The rule behind the calls is not given here.

Legend:
[1] = target: T1, Orexin/Hypocretin receptor type 1 (Homo sapiens, UniProt O43613); experiment: Antagonist activity at human OX1 receptor expressed in CHO cells assessed as inhibition of calcium mobilization by FLIPR assay; format: functional, cell-based
T1 sequence (O43613 whole entry): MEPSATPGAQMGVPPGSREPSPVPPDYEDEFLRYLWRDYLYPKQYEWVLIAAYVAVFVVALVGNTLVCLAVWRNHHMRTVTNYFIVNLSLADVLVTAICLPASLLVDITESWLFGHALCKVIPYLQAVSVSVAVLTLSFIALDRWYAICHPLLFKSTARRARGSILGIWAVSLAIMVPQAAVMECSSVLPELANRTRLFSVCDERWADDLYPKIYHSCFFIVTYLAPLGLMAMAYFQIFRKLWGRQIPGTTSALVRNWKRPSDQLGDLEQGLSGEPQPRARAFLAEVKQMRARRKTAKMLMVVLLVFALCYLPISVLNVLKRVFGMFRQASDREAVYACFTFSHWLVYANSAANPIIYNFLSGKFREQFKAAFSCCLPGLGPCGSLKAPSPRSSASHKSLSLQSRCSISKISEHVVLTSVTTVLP
Method in brief: (§1)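 CHO cells stably bearing human OX1 or OX2 receptor, plated and loaded at 37 °C, 5% CO2 with fluo-3 AM calcium dye, then washed. Test antagonists added at varying concentrations before orexin A challenge; intracellular Ca2+ rise followed as fluorescence change on FLIPR. IC50 taken as concentration giving 50% inhibition of agonist response.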

Orexin receptor type 2 = target: T2, Orexin receptor type 2 (Homo sapiens, UniProt O43614); experiment: Antagonist activity at human OX2 receptor expressed in CHO cells assessed as inhibition of calcium mobilization by FLIPR assay; format: functional, cell-based; method in brief: as §1
T2 sequence (O43614 whole entry): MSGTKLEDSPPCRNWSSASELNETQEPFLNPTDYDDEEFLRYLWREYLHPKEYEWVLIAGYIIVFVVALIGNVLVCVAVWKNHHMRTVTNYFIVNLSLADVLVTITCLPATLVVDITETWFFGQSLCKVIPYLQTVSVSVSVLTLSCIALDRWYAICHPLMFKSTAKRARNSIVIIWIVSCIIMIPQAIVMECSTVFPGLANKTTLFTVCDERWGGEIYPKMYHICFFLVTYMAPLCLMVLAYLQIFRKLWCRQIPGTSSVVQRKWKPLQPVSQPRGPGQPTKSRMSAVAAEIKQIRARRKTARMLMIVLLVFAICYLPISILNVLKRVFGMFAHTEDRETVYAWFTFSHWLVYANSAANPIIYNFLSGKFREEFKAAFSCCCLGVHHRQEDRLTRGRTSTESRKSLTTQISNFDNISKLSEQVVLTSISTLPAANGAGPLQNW

Rattus norvegicus [2] = experiment: Somnolence activity in Wistar rat assessed as time spent in rapid eye movement sleep at 100 mg/kg, po over 12 hrs night period by radiotelemetric assay; format: functional
Method in brief: (§2)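 Adult male Wistar rats carrying radiotelemetric implants; single oral dose 100 mg/kg in 100% PEG-400 given at dark (active) phase onset. EEG, EMG, home cage activity and body temperature recorded, effects integrated over following 12-h night. Crossover design, groups of 7 or 8, washout of at least 4 days; paired t-test; means ± SEM.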

Rattus norvegicus [3] = experiment: Somnolence activity in Wistar rat assessed as time spent in non-rapid eye movement sleep at 100 mg/kg, po over 12 hrs night period by radiotelemetric assay; format: functional, organism-based; set-up: dose 100 mg/kg; method in brief: as §2
Rattus norvegicus [4] = experiment: Somnolence activity in Wistar rat assessed as home cage activity in dark at 100 mg/kg, po over 12 hrs night period by radiotelemetric assay; format: functional, organism-based; set-up: dose 100 mg/kg; method in brief: as §2
Rattus norvegicus [5] = experiment: Somnolence activity in Wistar rat assessed as time spent in active wake at 100 mg/kg, po over 12 hrs night period by radiotelemetric assay; format: functional, organism-based; set-up: dose 100 mg/kg; method in brief: as §2

SMILES	IC50 [1] [nM]	IC50 (Orexin receptor type 2) [nM]	Activity (Rattus norvegicus [2]) [%]	Activity (Rattus norvegicus [3])	Activity (Rattus norvegicus [4])	Activity (Rattus norvegicus [5])
CCc1ccc(CC[C@@H]2c3c(C)nn(CC)c3CCN2[C@@H](C(=O)NC)c2ccccc2)cc1	1420	174	–	–	–	–
CCn1nc(C)c2c1CCN(C(C(=O)NC)c1ccccc1)C2CCc1cccc(C)c1 (mixture of isomers)	180	19	–	–	–	–
CCn1nc(C)c2c1CCN(C(C(=O)NC)c1ccccc1)C2CCc1ccc(OC)cc1 (mixture of isomers)	10000	219	–	–	–	–
CCn1nc(C)c2c1CCN([C@@H](C(=O)NC)c1ccccc1)[C@H]2CCc1ccc(C)c(C)c1	–	–	15	Active	Active	Active
CCn1nc(C)c2c1CCN([C@@H](C(=O)NC)c1ccccc1)[C@H]2CCc1ccc(C(C)C)cc1	161	9	–	–	–	–
CCn1nc(C)c2c1CCN(C(C(=O)NC)c1ccccc1)C2CCc1cccc(C(F)(F)F)c1 (mixture of isomers)	358	7	–	–	–	–
CCn1nc(C)c2c1CCN(C(C(=O)NC)c1ccccc1)C2Cc1ccc(C(F)(F)F)cc1 (mixture of isomers)	769	25	–	–	–	–
CCn1nc(C)c2c1CCN(C(C(=O)NC)c1ccccc1)C2CCc1ccc(C)cc1 (mixture of isomers)	108	6	–	–	–	–
CCn1nc(C)c2c1CCN([C@@H](C(=O)NC)c1ccccc1)[C@H]2CCc1ccc(C(F)(F)F)cc1	128	3	–	–	–	–
CCn1nc(C)c2c1CCN(C(C(=O)NC)c1ccccc1)C2CCc1cccc(F)c1 (mixture of isomers)	402	10	–	–	–	–
CCn1nc(C)c2c1CCN(C(C(=O)NC)c1ccccc1)C2CCc1ccccc1F (mixture of isomers)	669	22	–	–	–	–
CCn1nc(C)c2c1CCN([C@@H](C(=O)NC)c1ccccc1)[C@H]2COc1ccc(C)cc1	10000	19	–	–	–	–
CCn1nc(C)c2c1CCN([C@@H](C(=O)NC)c1ccccc1)[C@@H]2CCc1ccc(C(C)C)cc1	1920	179	–	–	–	–
CCn1nc(C)c2c1CCN(C(C(=O)NC)c1ccccc1)C2CCc1ccccc1C (mixture of isomers)	1030	21	–	–	–	–
CCn1nc(C)c2c1CCN(C(C(=O)NC)c1ccccc1)C2CCc1ccc(Cl)cc1 (mixture of isomers)	993	12	–	–	–	–
CCc1ccc(CC[C@H]2c3c(C)nn(CC)c3CCN2[C@@H](C(=O)NC)c2ccccc2)cc1	63	3	–	–	–	–
CCn1nc(C)c2c1CCN([C@@H](C(=O)NC)c1ccccc1)[C@H]2CCc1cc(F)c(C(F)(F)F)c(F)c1	–	–	8	Active	Active	–
